Measured values from the EternaBench riboswitch data.

Test system: MS2 coat protein
Assay: apparent Kd, MS2 coat protein; higher = weaker binding; RNA-MaP array
Method in brief: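 Designed RNAs were transcribed in place on an Illumina sequencing chip from sequenced DNA templates. At room temperature and with or without input ligand, they were incubated with fluorescently labeled MS2 coat protein from 1.5 nM to 3 μM, for 0.8–1.5 h at the lowest and 10–20 min at the highest concentrations. Apparent Kd is the median of the binding-curve fits made per cluster, with designs measured on fewer than 10 clusters excluded.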

[1] = designed as: OFF switch for flavin mononucleotide, no ligand
[2] = ligand present: flavin mononucleotide, designed as: OFF switch for flavin mononucleotide
[3] = designed as: ON switch for theophylline, no ligand
[4] = ligand present: theophylline, designed as: ON switch for theophylline
[5] = designed as: ON switch for flavin mononucleotide, no ligand
[6] = ligand present: flavin mononucleotide, designed as: ON switch for flavin mononucleotide
[7] = designed as: ON switch for tryptophan, no ligand
[8] = ligand present: tryptophan, designed as: ON switch for tryptophan

Sequence: ACUAAUCAGCAACAUGAGGAUCACCCAUGUGGGCCGUCCGGCAGAAGGCCUACGCACUUAGACUAGGAGGAUAUGCAAGCAACU
- apparent Kd [1]: 15.7 nM
- apparent Kd [2]: 18.4 nM

Sequence: CAAAUAGACCACGAUACCAGAACACAAGGAGUAAUAUCAAACAUGAGGAUCACCCAUGUCUUCCCUUGGCAGCGUAGCACGGAGU
- apparent Kd (designed as: OFF switch for theophylline, no ligand): 11.7 nM
- apparent Kd (ligand present: theophylline, designed as: OFF switch for theophylline): 13.3 nM

Sequence: GAUCUGGCGGUGAGGAUAUAUAUCAAAUGCAAGGCAUAGAAGGCACAUGAGGAUCACCCAUGUCUGCACCAGGG
- apparent Kd [1]: 14 nM
- apparent Kd [2]: 15.6 nM

Sequence: AUAAACCUAGGAUAUACCAGGACGAUUCAACAAGAAAACGAACAUGAGGAUCACCCAUGUAGAAGGAGGGAAAG
- apparent Kd [1]: 20.5 nM
- apparent Kd [2]: 25.3 nM

Sequence: AGGAAGACGAUGGAUACCAGACAACCAGGGAACAUGAGGAUCACCCAUGUGAUUGAAAGGGUCCCUUGGCAGCCAGAAGCCGUUG
- apparent Kd [3]: 88.3 nM
- apparent Kd [4]: 119 nM

Sequence: CCUAACUGAGGAUAUGACAACUGGCACAUGAGGAUCACCCAUGUAGACUCAUUCGAGUUAUCAGAAGGCAGAAUAU
- apparent Kd [1]: 10.7 nM
- apparent Kd [2]: 18.8 nM

Sequence: UUGGGACAUGAGGAUCACCCAUGUCAGGAUAUAUAUAAUCUGCGCGACGAGGGAUACAAUAGAAGGGACAACGG
- apparent Kd [1]: 18.2 nM
- apparent Kd [2]: 15.1 nM

Sequence: UGGACUUCAGGAUAUACAUGAGGAUCACCCAUGUAUACGUGUAUGAUCCCAGAAACAAGUAGAAGGGAAAGCCG
- apparent Kd [1]: 5.71 nM
- apparent Kd [2]: 5.65 nM

Sequence: GUAUGGGCGUAACAUGAGGAUCACCCAUGUCCGAAUGCGAUGAGAAGGCCACAUAGUUGGCUGAUGGAGGAUAUCAAAGUAUAU
- apparent Kd [1]: 97.9 nM
- apparent Kd [2]: 70.8 nM

Sequence: GCAACCCUGCAGAAGGGCGGGUGUACAUGAGGAUCACCCAUGUUAUCAGCAAAGUAGCUGGAUACGCAGGAUAUGCAGUCGAGU
- apparent Kd [5]: 164 nM
- apparent Kd [6]: 29.6 nM

Sequence: UUCUACUAGUGACACUACUAGACAUGAGGAUCACCCAUGUCAGAGGAUAUGGAAAGACAUUAUUACCAGAAGGCUGCCAAGGUA
- apparent Kd [5]: 15.6 nM
- apparent Kd [6]: 15 nM

Sequence: GGCCUUGUUGUUAUAGGACAUGAGGAUCACCCAUGUAUAUGUAAGGAUAUGAAUCGUAAGACGCAUCAGAAGGUACAGUACUGG
- apparent Kd [1]: 122 nM
- apparent Kd [2]: 55.8 nM

Sequence: AUCGAUUUUAUAGGAUAUCGCACAUGAGGAUCACCCAUGUGCCCGACAGACUUAAAGCUCAAUCGCGAGAAGGAUAGAACAGGG
- apparent Kd [1]: 8.63 nM
- apparent Kd [2]: 8.02 nM

Sequence: GGACAUGAGGAUCACCCAUGUAGUGGAGGGCUCAGGCUCGCAAGAAGGUUAAGAAUAUAGUCAAUAAAGGAUAUUGAGGGCCGA
- apparent Kd [1]: 21.7 nM
- apparent Kd [2]: 19.2 nM

Sequence: UCUAACAUGAGGAUCACCCAUGUGGGUUAUCGAGGACCGGUACGGCCGCCACUCGACCAGUAUAACUGGCUAGAACGUAUUUGAU
- apparent Kd [7]: 34 nM
- apparent Kd [8]: 26.6 nM

Sequence: CGAUUACUGCAGAAGGGAGGGCCACAAAACAUGAGGAUCACCCAUGUAGAACUGAACGGGACUCCUCAGGAUAUGCGCCGAGAU
- apparent Kd [5]: 28.7 nM
- apparent Kd [6]: 11.8 nM

Sequence: GUAACACUGUCAUCGCCGACAUGAGGAUCACCCAUGUGUAAGAGAAGGACCGAGACCGGGAAAUGGUAGGAUAUCUGUGGGUAG
- apparent Kd [1]: 45.1 nM
- apparent Kd [2]: 84.5 nM

Sequence: GUGCACCGUGAGAAGGCAUAGCACGUGUCGCUGACAUGAGGAUCACCCAUGUGUUGUAAAGUGCAUGAGGAUAUCAGCCAUAGG
- apparent Kd [5]: 42.3 nM
- apparent Kd [6]: 10.4 nM

Sequence: AUUAACAUGAGGAUCACCCAUGUGGCCCACCGAGGACCGGUACGGCCGCCACUCGUCGGAAAGGCUAAAUUUAUGAAGUCCAAAA
- apparent Kd [7]: 18.7 nM
- apparent Kd [8]: 16.1 nM

Sequence: AAAGAUAACAAAGGAUAUGGAAGAAAUUAUAGGCCAGAAGGAUGGAAAUUGACAAUCGUGACAUGAGGAUCACCCAUGUAAGAA
- apparent Kd [5]: 15.9 nM
- apparent Kd [6]: 13.2 nM

Sequence: UCAUGGUCUGGAGAGAGAAUUACAUGAGGAUCACCCAUGUGCAGAAGGAGUUAUCGCACAACAAACUAGGAUAUGCCAAGAAUU
- apparent Kd [5]: 98.1 nM
- apparent Kd [6]: 152 nM

Sequence: CGGUGUGCAGAGGAUAUCGGCGUUUUCUCACAUCGAGAAGGCUGCACAUGAGGAUCACCCAUGUAUCUUUAGGA
- apparent Kd [1]: 58.6 nM
- apparent Kd [2]: 189 nM

Sequence: GGUCGUCUAGUUAGGAUAUCAUUAUUAGAUUAAAUUGAGAAGGAACAUGAGGAUCACCCAUGUCGACAACUAUC
- apparent Kd [1]: 7.13 nM
- apparent Kd [2]: 8.12 nM

Sequence: CACAUUCCUUAGAAGGCUACGAAUUUAGCGCGUAGAGGAUAUAAGGGAUACAUGAGGAUCACCCAUGUGAUAUAUCUUCUGAAA
- apparent Kd [1]: 20.8 nM
- apparent Kd [2]: 24.1 nM

Sequence: AGUUGUGGAAAGAAGGCGUGACGAGGUAAAUAUCCAACAUGAGGAUCACCCAUGUUUCUUGCCUACGAGGAUAUUUGUGCUAUC
- apparent Kd [5]: 14 nM
- apparent Kd [6]: 12.2 nM

Sequence: CUGGGCCAAUAGAAGGGCGGGAGCGCAGGUGAUCAAACCUAUUACAUGAGGAUCACCCAUGUAACGCAGGAUAUAUCGGUUUUA
- apparent Kd [1]: 25.4 nM
- apparent Kd [2]: 48 nM

Sequence: GGCGGGAAAUGAGGAUAUGGUAGUUGAGAAACGCCAGAAGGCAUUGGCAAGGCUAGAGACAUGAGGAUCACCCAUGUAAUCAUA
- apparent Kd [5]: 8.35 nM
- apparent Kd [6]: 7 nM

Sequence: ACUGUCUUUGAUGAUAUGUAUGGGUCAUUGCGAGGACCGGUACGGCCGCCACUCGGUCCGCCACAUGAGGAUCACCCAUGUCUAU
- apparent Kd (designed as: OFF switch for tryptophan, no ligand): 94.5 nM
- apparent Kd (ligand present: tryptophan, designed as: OFF switch for tryptophan): 195 nM

Sequence: CCGUUUGAUCAGAAGGAACCAGUCGAACCAUGUGACAGACAUGAGGAUCACCCAUGUUCGCGCGGUUAGGAUAUGACAGCUCAG
- apparent Kd [1]: 13.2 nM
- apparent Kd [2]: 64.5 nM

Sequence: CAGUGAGCCAAGAAGGUUGCUGACGAUAGUGGCAAAGGAUAUUGAGGGCGCAAUCAUUUACAUGAGGAUCACCCAUGUUCUUAC
- apparent Kd [5]: 35.4 nM
- apparent Kd [6]: 17.5 nM

Sequence: AAGGGCGCAGUAGGAUAUCAAUGUUUGACGGCGUGAGAAGGACUGCCCUAUUUUCAGACAUGAGGAUCACCCAUGUGCGUAAGA
- apparent Kd [5]: 9.4 nM
- apparent Kd [6]: 6.41 nM

Sequence: AAACAUGAGGAUCACCCAUGUCGUCCAAUGUAGGCCUAUUGCGAGGAUAUCAUGUCCCAACUACGUGAGAAGGCGCGACUACCA
- apparent Kd [1]: 15.2 nM
- apparent Kd [2]: 12.5 nM

Sequence: AAUUCAAGGGUUAGGAUAUUCAAUAUAAAAUACUAGAAGAAGGAACAUGAGGAUCACCCAUGUUAUAGUGAUCU
- apparent Kd [1]: 27.1 nM
- apparent Kd [2]: 32.1 nM

Sequence: UCGGUUCGUGUAGGAUAUACUCGCAAACAGGCAAAAUGCCUACAUGAGGAUCACCCAUGUUAGUGGUAGAAGGACACCUCAACA
- apparent Kd [5]: 479 nM
- apparent Kd [6]: 115 nM

Sequence: AAGAGACAUGAGGAUCACCCAUGUGUUGAUACCAGAAACACAAAGUUCCCUUGGCAGCAAAUCUGAGCGAAACGAUCUAGAGCGC
- apparent Kd [3]: 48.4 nM
- apparent Kd [4]: 74.5 nM

Sequence: GCACUAGAGCAAGGAUAUAUAUCGGAAUCUACAUGAGGAUCACCCAUGUGUGUGACUUCUCGCAGAUAGAAGGUGCUCGCUGAC
- apparent Kd [1]: 433 nM
- apparent Kd [2]: 206 nM

Sequence: UGGGAACAUGAGGAUCACCCAUGUGAGGAUAUCCACCGAUUUCACACGAUAGGCACAAGGAGAAGGCACACCUA
- apparent Kd [1]: 33.9 nM
- apparent Kd [2]: 36.2 nM

Sequence: AUAAUCCCUGUUCAGAGACAUGAGGAUCACCCAUGUUUAACGAGAAGGUGAGUGCGACGGCGUCUCAAGGAUAUCGACGUGACC
- apparent Kd [1]: 9.05 nM
- apparent Kd [2]: 10.4 nM

Sequence: UAAAGAGAAGGAUAUACAGGAAGAAAAGCCUCACAAUCGUAACAUGAGGAUCACCCAUGUAGAAGGACUAACAA
- apparent Kd [1]: 38.7 nM
- apparent Kd [2]: 29.5 nM

Sequence: GGGAUUCGUGUUAGGAUAUUGAGGUGUAUUCCCGACAAGAAGGAACAUGAGGAUCACCCAUGUUGGGAACUGUG
- apparent Kd [1]: 33.9 nM
- apparent Kd [2]: 62.6 nM

Sequence: UACUUGAAGUUGCAGGAUAUUUAGGAUCUAACAUGAGGAUCACCCAUGUUAUAUGAGAGACGUAUAAAGAAGGGCAGCGUGAUAGA
- apparent Kd [5]: 9.4 nM
- apparent Kd [6]: 5.9 nM

Sequence: AGUCCCAGGGAGAAGGACAUGAUCACAUGAGGAUCACCCAUGUGAGCCAUUUUAUGUAGGGACGUGUAGGAUAUCCGGACAUGG
- apparent Kd [1]: 6.27 nM
- apparent Kd [2]: 6.11 nM

Sequence: GACUAAUAGGAGAAGGGACAAUCUACAAUCGCGUCAGGAUAUCCGACAUGAGGAUCACCCAUGUAGAGAAGGGCGCAGCCCGGC
- apparent Kd [5]: 24.3 nM
- apparent Kd [6]: 18.3 nM

Sequence: GAAACAUUAGAAGGAUAUGAUACGAACACCGGGUACAUGAGGAUCACCCAUGUUCAGAAAUAAUAUCAGAAGGUCAGCAACAAA
- apparent Kd [5]: 985 nM
- apparent Kd [6]: 418 nM

Sequence: GCGGGAGCACAGAAGGCGGAACUAAAGCAAUUACCAAUAGUUAACAUGAGGAUCACCCAUGUGCCCGAGGAUAUGUCGAAAGUG
- apparent Kd [5]: 53.2 nM
- apparent Kd [6]: 10.6 nM

Sequence: ACUCGGGGUUGAGGAUAUUCGACUCGAUCUCCACAUGAGGAUCACCCAUGUCAGGACUGACCGGUGAAGAAGGCAACCGUACAU
- apparent Kd [5]: 16.2 nM
- apparent Kd [6]: 5.67 nM
